Entries after “also recorded” stand apart in the source; their conditions may differ. Where a name gives a salt, the structure may show the parent alone. Read-outs that look alike come from different tables or passages of the source.
Tests used:
[1] = biological target: T1, Sm.5HTRL (Schistosoma mansoni, UniProt A0A173FEI8); test: Sm.5HTRL cAMP luminescence; assay type: cell-based; conditions: for Emax: read-out: Sm.5HTRL Emax (normalized to 5-HT)
T1 sequence (A0A173FEI8 1-547): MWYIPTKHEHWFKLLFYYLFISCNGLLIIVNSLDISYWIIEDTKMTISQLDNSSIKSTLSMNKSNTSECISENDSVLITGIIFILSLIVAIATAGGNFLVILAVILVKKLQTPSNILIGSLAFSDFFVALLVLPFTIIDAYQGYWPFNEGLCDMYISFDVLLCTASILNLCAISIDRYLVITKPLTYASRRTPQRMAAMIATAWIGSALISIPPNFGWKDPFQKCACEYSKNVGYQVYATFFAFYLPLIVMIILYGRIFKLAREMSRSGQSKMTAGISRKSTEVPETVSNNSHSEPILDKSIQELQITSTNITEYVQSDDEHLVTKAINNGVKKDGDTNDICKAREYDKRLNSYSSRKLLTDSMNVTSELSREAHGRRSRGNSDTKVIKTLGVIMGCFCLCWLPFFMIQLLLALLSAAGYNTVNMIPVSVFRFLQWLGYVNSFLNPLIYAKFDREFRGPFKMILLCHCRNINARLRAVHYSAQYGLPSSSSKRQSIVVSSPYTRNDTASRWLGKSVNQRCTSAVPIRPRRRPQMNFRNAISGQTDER
Method in brief: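 HEK-293 cells stably carrying the GloSensor-22F cAMP reporter and codon-optimised Sm.5HTRL (pcDNA3.1), selected with hygromycin (200 μg/mL) and G418 (400 μg/mL), plated 2.5x10^4 cells/well the day before. Assay buffer was HBSS/HEPES (20 mM, pH 7.4), 0.1% BSA, D-luciferin 1 mg/mL. Cells were equilibrated 1 h at room temperature, then IBMX 200 μM for 30 min. Luminescence was read 45 min after test compound; Emax was taken relative to 5-HT.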

[2] = system: adult S. mansoni; test: Adult schistosome mobility assay, agonist; set-up: species or system Schistosoma mansoni; conditions: adult male worms ex vivo; for increase in worm movement: 5 min incubation
Method in brief: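 Adult worms came from female Swiss Webster mice 49 days after infection with NMRI-strain cercariae. They were washed in RPMI 1640 with HEPES 25 mM, 5% heat-inactivated FBS and pen-strep, then cultured overnight at 37 °C/5% CO2. Males (4–5/well, 3 mL) were exposed to test compound for 5 min. Movement was filmed for 1 min at 4 frames/s and quantified by image analysis; mean ± standard error, ≥3 independent experiments.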

[3] = system: mammalian 5-HT7 receptors; conditions: cited from earlier work
[4] = system: human 5-HT7 receptor; conditions: cited from earlier work
[5] = biological target: T1, Sm.5HTRL; test: Sm.5HTRL cAMP luminescence; assay type: cell-based; conditions: for antagonist activity at Sm.5HTRL (in words): inhibition of 5-HT response, test compound up to 50 μM
Method in brief: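 Sm.5HTRL/GloSensor-22F stable HEK-293 cells, 2.5x10^4/well, in HBSS/HEPES (20 mM, pH 7.4), 0.1% BSA, 1 mg/mL D-luciferin. After 1 h at room temperature, IBMX 200 μM was added for 30 min. Test compound was added and read 45 min, then 500 nM serotonin was added and luminescence read another 45 min. IC50 came from concentration-inhibition curves; Ki was estimated by Cheng-Prusoff.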

[6] = biological target: T1, Sm.5HTRL; conditions: ref Chan et al., cited from earlier work
[7] = system: adult S. mansoni; conditions: previous work; ref Chan et al., 2016c; cited from earlier work
[8] = system: adult S. mansoni; test: Adult schistosome mobility assay, antagonist; set-up: species or system Schistosoma mansoni; conditions: for inhibition of 5-HT evoked movement (in words): concentrations as high as 50 μM, serotonin 200 μM; for concentration inhibiting 5-HT evoked movement: 1 h incubation, then serotonin 200 μM
Method in brief: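 Adult worms were recovered 49 days after cercarial infection of female Swiss Webster mice (NMRI strain parasite). They were kept overnight at 37 °C/5% CO2 in RPMI 1640 with HEPES 25 mM, 5% heat-inactivated FBS and pen-strep. Males (4–5/well) were incubated 1 h in test compound, then serotonin 200 μM was added. One-minute videos at 4 frames/s were analysed for movement; mean ± standard error, ≥3 independent experiments.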

[9] = system: HEK-293 cells expressing the GloSensor-22F reporter alone; test: Counter-screen on parental GloSensor-22F cell line lacking Sm.5HTRL; assay type: cell-based; conditions: agonists at 10 μM
Method in brief: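 Counter-screen used HEK-293 cells stably expressing the GloSensor-22F cAMP reporter without Sm.5HTRL, plated 2.5x10^4 cells/well the day before. Assay buffer was HBSS/HEPES (20 mM, pH 7.4), 0.1% BSA, 1 mg/mL D-luciferin. Cells were equilibrated 1 h at room temperature, then IBMX 200 μM added for 30 min. Test compound was added and luminescence read for 45 min.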

[10] = biological target: T1, Sm.5HTRL; conditions: ref Chan et al., 2018; cited from earlier work
[11] = ref Bard et al., 1993, Shen et al.
[12] = pKi, estimated using the Cheng-Prusoff equation, inhibition of 500 nM 5-HT

With `NCCc1c[nH]c2ccc(Br)cc12` [5-Bromotryptamine] the “agonist activity at Sm.5HTRL (in words)” value [1] was “partial agonist activity”.

For `NCCc1c[nH]c2ccc(C(N)=O)cc12` [5-Carboxamidotryptamine], the “agonist activity at Sm.5HTRL (in words)” value ([1]; listed as 5-CT) is listed as “inactive”, the “effect on worm movement (in words)” value [2] is listed as “did not stimulate movement” and the “activity at mammalian 5-HT7 receptors (in words)” value [3, 11] is listed as “potent full agonists”. For the same compound, the “activity at human 5-HT7 receptor (in words)” value ([4]; ref Plassat et al., 1993) was “full agonists”.

For `C=CCN(CC=C)CCc1c[nH]c2ccc(OC)cc12` [5-MeO-DALT, N,N-diallyl-5-methoxytryptamine], the “agonist activity at Sm.5HTRL (in words)” value [1] was “inactive”.

In the case of `COc1ccc2[nH]cc(CCN(C)C)c2c1` [5-MeO-DMT, 5-methoxy-N,N-dimethyltryptamine], the “agonist activity at Sm.5HTRL (in words)” value [1] is reported as “inactive”.

In the case of `COc1ccc2[nH]cc(CCN)c2c1` [5-methoxytryptamine], the “agonist activity at Sm.5HTRL (in words)” value ([1]; listed as 5-MeOT) is reported as “inactive; also recorded: did not potently activate”, the “effect on worm movement (in words)” value [2] is reported as “stimulated movement” and the “effect on worm movement (in words)” value ([2]; listed as 5-MeOT) is reported as “potently stimulated movement”. For the same compound, the “activity at mammalian 5-HT7 receptors (in words)” value [3, 11] was “potent full agonists” and the “activity at human 5-HT7 receptor (in words)” value ([4]; ref Plassat et al., 1993) was “full agonists”.

In the case of `Cc1ccc2[nH]cc(CCN)c2c1` [5-methyltryptamine], the “agonist activity at Sm.5HTRL (in words)” value [1] is reported as “partial agonist activity” and the “effect on worm movement (in words)” value [2] is reported as “stimulated movement, but only at high concentrations in the hundreds of micromolar”.

`CCCN1CCc2cccc3c2[C@H]1Cc1ccc2c(c1-3)OCO2` [(-)-MDO-NPA hydrochloride] gave a Ki [5, 12] of 100 nM.

For `COc1cc2c(cc1O)C[C@H]1c3c(cc(O)c(OC)c3-2)CCN1C` [Boldine], the “antagonist activity at Sm.5HTRL (in words)” value (“antagonist activity” for short) [5] is given as “potent antagonists” and the “activity at Sm.5HTRL (in words)” value ([6]; 2016a) is given as “Sm.5HTRL antagonists”.

In the case of `CN(C)CCc1c[nH]c2ccc(O)cc12` [Bufotenine], the EC50 [1] is reported as 2400 ± 200 nM and the Emax [1] is reported as 99 ± 34%.

For `COc1ccc2c(c1OC)CN1CCc3cc4c(cc3[C@@H]1C2)OCO4` [Canadine], the “antagonist activity” value [5] was “loss of activity; also recorded: inactive”.

For `COc1cc2c(cc1OC)C1Cc3ccc(OC)c(OC)c3CN1CC2` (centres unmarked) [D,L Rotundine], the Ki [5] is given as 63.1 nM, the “activity at Sm.5HTRL (in words)” value ([6]; 2016c, listed as D/L-rotundine) is given as “antagonist” and the “activity at Sm.5HTRL (in words)” value ([6]; 2016c, listed as rotundine) is given as “potent antagonists”. For the same compound, the “effect on movement of adult worms (in words)” value [7] was “inhibited movement of adult worms”.

With `COc1cc2c(cc1OC)[C@H]1Cc3ccc(OC)c(OC)c3CN1CC2` [D-Rotundine] the “antagonist activity” value [5] was “inactive” and the “inhibition of 5-HT evoked movement (in words)” value [8] was “no inhibition”.

In the case of `COc1cc2c(cc1OC)-c1c(OC)c(OC)cc3c1[C@H](C2)N(C)CC3` [D-glaucine], the “antagonist activity” value [5] is listed as “potent antagonists”, the Ki [5, 12] is listed as 158 nM and the “activity at Sm.5HTRL (in words)” value ([6]; 2016a) is listed as “Sm.5HTRL antagonists”.

In the case of `CN(C)CCc1c[nH]c2ccccc12` [DMT, N,N-Dimethyltryptamine], the “agonist activity at Sm.5HTRL (in words)” value [1] is reported as “inactive” and the “effect on worm movement (in words)” value [2] is reported as “no effect on worm movement”.

For `COc1cc2cc3c4c(cc(OC)c(OC)c4c2cc1OC)CCN3C` [Dehydroglaucine], the “antagonist activity” value [5] was “inactive”.

For `COc1cc2c3c(c1OC)-c1ccccc1C[C@H]3N(C)CC2` [L-Nuciferine], the “antagonist activity” value [5] is listed as “potent antagonists”, the Ki [5, 12] is listed as 79.4 nM and the “activity at Sm.5HTRL (in words)” value ([6]; 2016a) is listed as “potent antagonists; also recorded: Sm.5HTRL antagonists”.

In the case of `COc1cc2c(cc1OC)[C@@H]1Cc3ccc(OC)c(OC)c3CN1CC2` [L-Rotundine], the “antagonist activity” value [5] is reported as “active” and the “concentration inhibiting 5-HT evoked movement” value [8] is reported as ≥ 1 µM.

In the case of `COc1ccc(CC2c3cc(OC)c(OC)cc3CCN2C)cc1OC` (centres unmarked) [Laudanosine], the “antagonist activity” value [5] is reported as “None of these showed any inhibition”.

In the case of `CNCCc1c[nH]c2ccccc12` [N-Methyltryptamine], the “agonist activity at Sm.5HTRL (in words)” value [1] is reported as “inactive”.

With `CNCCc1c[nH]c2ccc(O)cc12` [N-methylserotonin] the EC50 [1] was 154 ± 11 nM, the Emax [1] was 113 ± 28% and the “effect on worm movement (in words)” value [2] was “full agonist”. For the same compound, the “increase in worm movement” value [2] was 252 ± 9% and the “activity at mammalian 5-HT7 receptors (in words)” value ([3]; ref Powell et al., 2008) was “full agonist”.

With `COc1cc2c(cc1OC)-c1cc3ccc(OC)c(OC)c3c[n+]1CC2` [Palmatine] the “antagonist activity” value [5] was “inactive” and the “inhibition of 5-HT evoked movement (in words)” value [8] was “no inhibition”.

With `COc1ccc(C(=O)c2nccc3cc(OC)c(OC)cc23)cc1OC` [Papaveraldine] the “antagonist activity” value [5] was “None of these showed any inhibition”.

For `COc1ccc(Cc2nccc3cc(OC)c(OC)cc23)cc1OC` [Papaverine], the “antagonist activity” value [5] was “None of these showed any inhibition”.

For `CC1CCN(CC[C@H]2CCCN2S(=O)(=O)c2cccc(O)c2)CC1` [SB-269970], the “activity at Sm.5HTRL (in words)” value ([6]; 2016c) is given as “inactive”.

In the case of `NCCc1c[nH]c2ccc(O)cc12` [Serotonin], the EC50 [1] is reported as 94 ± 18 nM, the “increase in worm movement” value [2] is reported as 224 ± 17% and the “activity in cells expressing the GloSensor-22F reporter alone (in words)” value [9] is reported as “not observed”.

With `c1cc2c(c3c1CC1c4cc5c(cc4CCN1C3)OCO5)OCO2` (centres unmarked) [Tetrahydrocoptisine] the “antagonist activity” value [5] was “loss of activity” and the “antagonist activity” value ([5]; listed as tetrahydrocopsitine) was “inactive”.

For `NCCc1c[nH]c2ccccc12` [Tryptamine], the “agonist activity at Sm.5HTRL (in words)” value [1] was “negligible activity”.

In the case of `COc1cc2c3c(c1O)-c1ccccc1CC3N(C)CC2` (centres unmarked) [compound 785177], the “concentration inhibiting 5-HT evoked movement” value [8] is reported as 1 to 10 µM.

With `COc1cc2c(cc1OC)CN1CCc3cc(OC)c(OC)cc3[C@@H]1C2` [d-Xylopinine] the “antagonist activity” value [5] was “decreased potency” and the “times less potent than rotundine at Sm.5HTRL” value ([5]; relative to rotundine) was ~10.

For `COc1cc2c3c(cc4ccccc4c3c1OC)N(C)CC2` [dehydronuciferine], the “antagonist activity” value [5] was “inactive”.

For `CN1C[C@H](C(=O)N[C@]2(C)O[C@@]3(O)[C@@H]4CCCN4C(=O)[C@H](Cc4ccccc4)N3C2=O)C=C2c3cccc4[nH]cc(c34)C[C@H]21` [ergotamine], the “activity at Sm.5HTRL (in words)” value [10] is listed as “full agonist” and the “activity at human 5-HT7 receptor (in words)” value ([4]; ref Wacker et al., 2013) is listed as “potent antagonist”.

With `COc1cc2c3c(c1OC)-c1cc4c(cc1CC3N(C)CC2)OCO4` (centres unmarked) [nantenine] the “antagonist activity” value [5] was “potent antagonists”.

— paper PMC6287472 (International Journal for Parasitology: Drugs and Drug …, 2018)
